Measured values taken from paper PMC7391373 (ACS Omega, 2020).

Assays:
[1] = biochemical assays, liver and kidney function tests; format: in vivo, Mus musculus
Summary of the method: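 In P. berghei-infected Laca mice (oral dosing once daily D0–D3), blood was collected from the tail vein on day 10 and from survivors on day 28. Serum ALP, SGOT, SGPT and bilirubin (liver) and urea and creatinine (kidney) were measured with commercial diagnostic kits. Data are mean ± SD, five mice per group.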

[2] = tested on: Plasmodium berghei (NK-65); assay: in vivo suppressive activity, Peter's 4 day test; details: for chemosuppression (%), day 5 / parasitemia (%), day 5 / mean survival time (MST): mice; for parasitemia (%), day 28: surviving mice
Summary of the method: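 Peters 4-day suppressive test in Laca Swiss albino mice (6–8 weeks, 25 ± 2 g), five per group. On D0, mice received 1 × 10^6 P. berghei NK-65-infected erythrocytes i.p. Dosing began 1 h post-inoculation, oral, once daily D0–D3 (0.2 mL). Giemsa tail smears were taken 24 h after the last dose. Chemosuppression was calculated from mean parasitemia relative to infected controls. Survival and parasitemia were followed to day 28.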

[3] = in vitro cytotoxicity, MTT assay, dermal fibroblasts; format: cell-based; details: human, primary culture of normal human dermal fibroblasts
Summary of the method: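 HeLa cells and primary normal human dermal fibroblasts (fibroblasts used within seven passages) were kept in DMEM with 10% fetal calf serum and 2 mM glutamine at 37 °C, 5% CO2. Cells were seeded at 5000–10 000 per well; after 24 h they received test compound (10–640 μg) in duplicate for 48 h. MTT (1 mg/mL stock) was added for 1 h, formazan was dissolved in DMSO, and OD was read at 450 nm.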

[4] = tested on: P. falciparum 3D7 (chloroquine-sensitive); assay: schizont maturation inhibition assay, 3D7 strain; format: cell-based, Plasmodium falciparum
Summary of the method: (§1)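 P. falciparum (3D7 chloroquine-sensitive; RKL-9 chloroquine-resistant) was cultured in A+ human erythrocytes in RPMI-1640 with 10% human AB+ serum. Ring-synchronized parasites (2–3% parasitemia, 1.8% final haematocrit) were exposed in duplicate to test compound at 1–16 μg/mL for 48 h at 37 °C, 5% CO2. Positive controls were chloroquine 10 μM and artesunate 2 μM. Schizont inhibition versus controls was scored on Giemsa smears. SI was calculated as CC50 (HeLa/fibroblasts) divided by IC50.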

[5] = tested on: RAW 264.7 murine macrophage cells; assay: determination of nitric oxide; format: cell-based
[6] = tested on: P. falciparum RKL-9 (chloroquine-resistant); assay: schizont maturation inhibition assay, RKL-9 strain; format: cell-based, Plasmodium falciparum
Summary of the method: as §1

[7] = acute toxicity; oral administration; cited from earlier work
[8] = monotherapy 10 mg/kg oral OD D0–D3
[9] = monotherapy 20 mg/kg oral OD D0–D3
[10] = monotherapy 50 mg/kg oral OD D0–D3
[11] = monotherapy 100 mg/kg oral OD D0–D3
[12] = monotherapy 4 mg/kg oral OD D0–D3

COC(=O)[C@@H]1Cc2c([nH]c3ccccc23)[C@@H](c2ccc3c(c2)OCO3)N1 [9a, (1R,3S)-methyl 1-(benzo[d][1,3]dioxol-5-yl)-2,3,4,9-tetrahydro-1H-pyrido[3,4-b]indole-3-carboxylate]
levels of renal function biomarkers (creatinine, urea) ([1]; monotherapy 100 mg/kg): within the normal range | levels of ALP, SGOT, SGPT, and bilirubin ([1]; monotherapy 50 and 100 mg/kg, day 10 and day 28): within normal range | chemosuppression (%), day 5 [2, 8]: 40.49% | parasitemia (%), day 5 [2, 8]: 17.31 ± 2.40 (n = 5) % | chemosuppression (%), day 5 [2, 9]: 46.82% | parasitemia (%), day 5 [2, 9]: 15.47 ± 2.69 (n = 5) % | chemosuppression (%), day 5 [2, 10]: 64.76% | parasitemia (%), day 5 [2, 10]: 10.25 ± 4.93 (n = 5) % | parasitemia (%), day 28 [2, 10]: 3.43 ± 0.51 (n = 2) % | mean survival time (MST) ([2]; monotherapy 50 mg/kg): 21.8 ± 6.09 days | chemosuppression (%), day 5 [2, 11]: 91.19% | parasitemia (%), day 5 [2, 11]: 2.56 ± 1.71 (n = 5) % | parasitemia (%), day 28 [2, 11]: 2.41 ± 0.97 (n = 3) % | mean survival time (MST) ([2]; monotherapy 100 mg/kg): 22.6 ± 7.79 days | viability at 48 h, 640 μg/mL [3]: 56.5 ± 5.07% | selectivity index (SI) ([4]; CC50 / IC50 on 3D7): > 10 | IC50 ([4]; Plasmodium falciparum, 3D7, 48 h, 3D7 strain, 48 h): < 1 µg/mL | inhibition at 1 µg/mL ([4]; Plasmodium falciparum, 3D7, read-out: inhibition (schizont maturation)): > 75% | nitrite production from macrophages ([5]; 100 μg/mL): comparable to the normal cells | selectivity index (SI) ([6]; CC50 / IC50 on RKL-9): > 10 | IC50 ([6]; Plasmodium falciparum, 48 h, RKL-9 strain): < 1 µg/mL | inhibition at 1 µg/mL ([6]; Plasmodium falciparum, read-out: inhibition (schizont maturation)): > 75% | LD50 [7]: > 4000 mg/kg

C[C@H]1[C@H](OC(=O)CCC(=O)O)O[C@@H]2O[C@@]3(C)CC[C@H]4[C@H](C)CC[C@@H]1[C@@]24OO3 [artesunate, reference compound]
chemosuppression (%), day 5 [2, 12]: 94.01% | parasitemia (%), day 5 [2, 12]: 1.74 ± 0.83 (n = 5) % | mean survival time (MST) ([2]; monotherapy 4 mg/kg): 18.6 ± 2.19 days | chemosuppression (%), day 5 [2, 10]: 99.89% | parasitemia (%), day 5 [2, 10]: 0.03 ± 0.01 (n = 5) % | parasitemia (%), day 28 [2, 10]: 0 ± 0 (n = 2) % | mean survival time (MST) ([2]; monotherapy 50 mg/kg): 22.4 ± 5.77 days | inhibition at 2 µM ([4]; Plasmodium falciparum, 3D7): 100% | nitrite production from macrophages ([5]; 2 μM): comparable to the normal cells | inhibition at 2 µM ([6]; Plasmodium falciparum): 100%

CCN(CC)CCCC(C)Nc1ccnc2cc(Cl)ccc12 (centres unmarked) [chloroquine, reference compound]
chemosuppression (%), day 5 [2, 8]: 94.22% | parasitemia (%), day 5 [2, 8]: 1.68 ± 1.06 (n = 5) % | parasitemia (%), day 28 [2, 8]: 0 ± 0 (n = 5) % | inhibition at 10 µM ([4]; Plasmodium falciparum, 3D7): 96.8% | inhibition at 10 µM ([6]; Plasmodium falciparum): 96.8%
